Key:
[1] = system: Human immunodeficiency virus 1; assay: Antiviral activity against wild-type HIV1 pNL4-3 infected in CMVdeltaR8.91 transfected 293T cells after 48 hrs by lentiviral vector-based luciferase reporter gene assay; assay type: functional, organism-based; conditions: Human immunodeficiency virus 1, pNL4-3, HEK-293T
Procedure, shortened: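 pNL4-3-based luciferase reporter lentiviral vector made by transfecting 293T cells with pCMV-ΔR8.91 (wild-type or V32I/L33F/I54M/V82I or V32I/L33F/I54M/I84V protease) plus luciferase transfer and envelope plasmids, with or without inhibitor. After 48 h, fresh 293T cells infected with vector. IC50 for suppression of luciferase transduction taken from dose-response curve.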

[2] = target: Protease (Human immunodeficiency virus 1) (UniProt Q9YQ12); assay: Inhibition of recombinant HIV1 protease at 1 nM using H-Lys-Ala-Arg-Val-Tyr-Phe(p-NO2)-Glu-Ala-Nle-NH2 as substrate preincubated for 5 mins followed by substrate addition measured after 3 hrs by fluorescence-based assay
Procedure, shortened: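 Recombinant HIV-1 protease (40 ng/mL stock in pH 5.0 acetate/EDTA/NaCl/2-mercaptoethanol/NP-40/glycerol) mixed with inhibitor (10 nM solution in DMSO) in 200 mM MES-NaOH pH 5.5 with 2 mM DTT, 2 mM EDTA and 1 M NaCl. Preincubated 5 min at 37 °C, then 1.0 mM substrate solution added and incubated 3 h at 37 °C. Stopped with 1 N HCl. The Lys-Ala-Arg-Val-Tyr-OH product was quantified by RP-HPLC with fluorescence (Ex 275, Em 305 nm). Single determination.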

[3] = system: Human immunodeficiency virus 1; assay: Antiviral activity against wild-type HIV1 pNL4-3 infected in human MT4 cells assessed as inhibition of virus-induced cytopathic effect after 5 days in absence of human serum by MTT assay; assay type: functional, organism-based; conditions: Human immunodeficiency virus 1, pNL4-3, MT4, 120 h
Procedure, shortened: (§1)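 MT-4 cells inoculated with HIV-1 pNL4-3, then given an equal volume of compound at several concentrations in 1% DMSO solution with 10% FBS. Incubated 5 days at 37 °C in CO2, in triplicate. MTT read by optical density, percent reduction of cytopathic effect calculated, and EC50 fitted to the median-effect equation. Values averaged over n = 3; the 50% human serum condition was run alongside.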

[4] = system: Human immunodeficiency virus 1; assay: Antiviral activity against wild-type HIV1 pNL4-3 infected in human MT4 cells assessed as inhibition of virus-induced cytopathic effect after 5 days in presence of 50 % of human serum by MTT assay; assay type: functional, organism-based; conditions: Human immunodeficiency virus 1, pNL4-3, MT4, 120 h; procedure, shortened: as §1
[5] = system: Human immunodeficiency virus 1; assay: Ratio of EC50 for wild-type HIV1 pNL4-3 infected in human MT4 in presence of 50% of human serum to EC50 for wild-type HIV-1 pNL4-3 infected in human MT4 in absence of human serum; assay type: functional
Procedure, shortened: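 Serum binding effect calculated as the pNL4-3 EC50 in 50% human serum divided by the EC50 in 0% serum, using MT-4 cytopathic-effect MTT assays run for 5 days at 37 °C.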

[6] = Ratio of EC50 for inhibition of protease L10F/V32I/M46I/I47V/Q58E/I84V mutant in HIV1 A17 infected in human MT4 cells to EC50 for wild-type HIV-1 pNL4-3 infected in human MT4 cells; assay type: functional, Human immunodeficiency virus 1
Procedure, shortened: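 Ratio of EC50 values from MT-4 cytopathic-effect MTT assays (5 days, 37 °C, triplicate, median-effect fit). Numerator is LPV-resistant strain A1711, denominator is wild-type HIV-1 pNL4-3.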

[7] = Cytotoxicity against human MT4 cells after 5 days by MTT assay; assay type: cell-based; conditions: read-out: TD50
Procedure, shortened: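 Uninfected MT-4 cells given compound at several concentrations in 1% DMSO solution with 10% FBS. Incubated 5 days at 37 °C in CO2, in triplicate. Viability read by MTT optical density, with TD50 taken as the cytotoxic measure.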

[8] = Ratio of EC50 for DRV-resistant protease V32I/L33F/I54M/V82I mutant in HIV1 transfected in 293T cells to EC50 for wild-type HIV-1 pNL4-3 infected in CMVdeltaR8.91 transfected 293T cells; assay type: functional, Human immunodeficiency virus 1
Procedure, shortened: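 Ratio of IC50 values from the 293T luciferase reporter lentiviral vector assay. Numerator is vector carrying DRV-resistant protease (V32I/L33F/I54M/I84V or V32I/L33F/I54M/V82I), denominator is wild-type pNL4-3-based vector.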

[9] = Ratio of EC50 for DRV-resistant protease V32I/L33F/I54M/I84V mutant in HIV1 transfected in 293T cells to EC50 for wild-type HIV-1 pNL4-3 infected in CMVdeltaR8.91 transfected 293T cells; assay type: functional, Human immunodeficiency virus 1

## COc1cccc2cc(C(=O)N[C@H](C(=O)N[C@@H](Cc3ccccc3)[C@H](O)C(=O)N3CSC(C)(C)[C@H]3C(=O)NCc3c(C)cccc3C)[C@H]3CCOC3)oc12
[1]
  EC50: 1.71 nM
[2]
  inhibition: 97%
[3]
  EC50: < 3 nM
[4]
  EC50: 80 nM
[5]
  Ratio EC50: >27
[6]
  Ratio EC50: >8
[7]
  CC50 at 120 h: 11000 nM
[8]
  Ratio EC50: 0.2
[9]
  Ratio EC50: 0.7
